Results from ChEMBL document CHEMBL3091338, “Secoemestrin D, a cytotoxic epitetrathiodioxopiperizine, and emericellenes A-E, five sesterterpenoids from Emericella sp. AST0036, a fungal endophyte of Astragalus lentiginosus1” (J Nat Prod, 2013).
Active and inactive are the calls of the source. The rule behind the calls is not given here.

Tests used:
MCF7 [1] = assay: Cytotoxicity against human MCF7 cells up to 5 uM after 72 hrs by Alamar Blue assay; type: functional, cell-based
Method in brief: (§1)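 In vitro cytotoxicity was read by the colorimetric resazurin (AlamarBlue) assay of cell viability. The panel covered human non-small cell lung NCI-H460, CNS glioma SF-268, breast MCF-7, metastatic breast adenocarcinoma MDA-MB-231, metastatic prostate adenocarcinoma PC-3M and neuroblastoma CHP-100 cancer lines, plus normal human lung fibroblast WI-38 cells.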

CHP100 = assay: Cytotoxicity against human CHP100 cells up to 5 uM after 72 hrs by Alamar Blue assay; type: functional, cell-based; method in brief: as §1
[2] = Cytotoxicity against human WI38 cells up to 5 uM after 72 hrs by Alamar Blue assay; type: cell-based; details: wi-38, 72 h; method in brief: as §1
SF-268 [3] = assay: Cytotoxicity against human SF268 cells up to 5 uM after 72 hrs by Alamar Blue assay; type: functional, cell-based; method in brief: as §1
PC-3M = assay: Cytotoxicity against human PC3M cells up to 5 uM after 72 hrs by Alamar Blue assay; type: functional, cell-based; method in brief: as §1
MDA-MB-231 [4] = assay: Cytotoxicity against human MDA-MB-231 cells up to 5 uM after 72 hrs by Alamar Blue assay; type: functional, cell-based; method in brief: as §1
NCI-H460 [5] = assay: Cytotoxicity against human NCI-H460 cells up to 5 uM after 72 hrs by Alamar Blue assay; type: functional, cell-based; method in brief: as §1
NCI-H460 [6] = assay: Cytotoxicity against human NCI-H460 cells after 72 hrs by Alamar Blue assay; type: functional, cell-based; method in brief: as §1
MDA-MB-231 [7] = assay: Cytotoxicity against human MDA-MB-231 cells after 72 hrs by Alamar Blue assay; type: functional, cell-based; method in brief: as §1
MCF7 [8] = assay: Cytotoxicity against human MCF7 cells after 72 hrs by Alamar Blue assay; type: functional, cell-based
Method in brief: (§2)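 Resazurin-based colorimetric cell viability read-out on human cancer cells (MCF-7 breast; PC-3M metastatic prostate adenocarcinoma), run in vitro in a panel that also included normal human lung fibroblast WI-38 cells.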

[9] = Cytotoxicity against human PC3M cells after 72 hrs by Alamar Blue assay; type: functional, cell-based, PC-3M; method in brief: as §2
SF-268 [10] = assay: Cytotoxicity against human SF268 cells after 72 hrs by Alamar Blue assay; type: functional, cell-based; method in brief: as §1
[11] = Cytotoxicity against human CHP100 cells after 72 hrs by Alamar Blue assay; type: functional, cell-based; details: CHP100, 72 h; method in brief: as §1
[12] = Cytotoxicity against human WI38 cells after 72 hrs by Alamar Blue assay; type: cell-based; details: WI-38, 72 h; method in brief: as §1

| Compound | Activity (MCF7 [1]) | Activity (CHP100) | Activity [2] | Activity (SF-268 [3]) | Activity (PC-3M) | Activity (MDA-MB-231 [4]) | Activity (NCI-H460 [5]) | further results |
| --- | --- | --- | --- | --- | --- | --- | --- | --- |
| CC(C)=CCC[C@@]1(C(=O)O)[C@H]2C/C=C(\C)CC/C=C(\C)CC[C@H]1[C@@]1(CC2)CO1 | inactive | inactive | Non-toxic | inactive | inactive | inactive | inactive | – |
| C=C(C)[C@H]1COc2c(C)cc3oc4ccc(CC=C(C)C)c(O)c4c(=O)c3c2[C@H]1O (relative stereo) | inactive | inactive | Non-toxic | inactive | inactive | inactive | inactive | – |
| CC(C)=CCc1ccc2c(c1O)C(=O)c1c(O)cc(C)c3c1C(O2)C(C(C)(C)O)CO3 (stereo unspecified) | inactive | inactive | Non-toxic | inactive | inactive | inactive | inactive | – |
| CC(C)=CCC[C@@]1(C(=O)O)[C@H]2C/C=C(\C)CC/C=C(\C)CC[C@H]1[C@H](C=O)CC2 | inactive | inactive | Non-toxic | inactive | inactive | inactive | inactive | – |
| CC(C)=CCC[C@@]1(C=O)[C@H]2C/C=C(\C)CC/C=C(\C)CC[C@H]1[C@@]1(CC2)CO1 | inactive | inactive | Non-toxic | inactive | inactive | inactive | inactive | – |
| CC(C)=CCC[C@@]1(C(=O)O)[C@H]2C/C=C(\C)CC/C=C(\C)CC[C@H]1[C@@H](C=O)CC2 | inactive | inactive | Non-toxic | inactive | inactive | inactive | inactive | – |
| COc1cc2c(c3oc4cccc(O)c4c(=O)c13)[C@@H]1C=CO[C@@H]1O2 [STERIGMATOCYSTIN] | – | – | – | – | – | – | – | IC50 (NCI-H460 [6]; nci-h460): 3410 nM; IC50 (MDA-MB-231 [7]; mda-mb-231): 2750 nM; IC50 (MCF7 [8]; mcf7): 3630 nM; IC50 ([9]; pc-3m): 3230 nM; IC50 (SF-268 [10]; sf-268): 2960 nM |
| CC(C)=CCC[C@@]1(C(=O)O)[C@@H]2CC=C(CO)[C@@H]1CC/C(C)=C/CC/C(C)=C/C2 | inactive | inactive | Non-toxic | inactive | inactive | inactive | inactive | – |
| COc1ccc(C(=O)O[C@H]2C=COC=C3C[C@]45SSSS[C@](Cc6ccc(O)cc6)(C(=O)N4[C@@H]32)N(C)C5=O)cc1O | – | – | – | – | – | – | – | IC50 [11]: 100 nM; IC50 (NCI-H460 [6]; Homo sapiens, NCI-H460, 72 h): 150 nM; IC50 (MDA-MB-231 [7]; Homo sapiens, MDA-MB-231, 72 h): 60 nM; IC50 (MCF7 [8]; Homo sapiens, MCF7, 72 h): 140 nM; IC50 [12]: 240 nM; IC50 ([9]; Homo sapiens, PC-3M, 72 h): 170 nM; IC50 (SF-268 [10]; Homo sapiens, SF-268, 72 h): 60 nM |
| COc1cccc2c1C(=O)c1c(O)c3c(c(O)c1C2=O)C[C@@](O)(C(=O)CO)C[C@@H]3O[C@H]1C[C@H](N)[C@H](O)[C@H](C)O1 [DOXORUBICIN] | – | – | – | – | – | – | – | IC50 [11]: 790 nM; IC50 (NCI-H460 [6]; Homo sapiens, NCI-H460, 72 h): 50 nM; IC50 (MDA-MB-231 [7]; Homo sapiens, MDA-MB-231, 72 h): 680 nM; IC50 ([9]; Homo sapiens, PC-3M, 72 h): 270 nM; IC50 (SF-268 [10]; Homo sapiens, SF-268, 72 h): 310 nM |
